The values below come from ChEMBL document CHEMBL1150387, “Development and experimental validation of a docking strategy for the generation of kinase-targeted libraries” (J Med Chem, 2008).

The target in assay [1] is Cyclin-dependent kinase 1 (Homo sapiens) (UniProt P06493). Put plainly: Inhibition of CDK1 at 10 uM by HTRF assay relative to control. The method, boiled down:
(§1)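 HTRF kinase assay, one panel of kinases. Inhibitor stock 50 µM in 100% DMSO; tested at 10 µM. ATP and substrate at final levels near Km. Final buffer: 50 mM Hepes/NaOH pH 7.4, 40 µM Na3VO4, 0.005% Tween-20, 1 mM DTT, MnCl2 or MgCl2 at kinase-dependent levels. Started by adding ATP/substrate. Reaction run at room temperature, time varied by kinase. Detection mix in 50 mM Hepes pH 7.4, 0.1% BSA, 150 mM KF, incubated ≥1 h at room temperature. Activity expressed as % of uninhibited control; n=2.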
A general note: TR-FRET usually uses a lanthanide donor and a delayed reading to cut background.

Assay [2] deals with Tyrosine-protein kinase Lck (Homo sapiens) (UniProt P06239). Put plainly: Inhibition of Lck at 10 uM by HTRF assay relative to control. The method, boiled down: as §1
Assay [3] has as its target Serine/threonine-protein kinase Chk2 (Homo sapiens) (UniProt O96017). Put plainly: Inhibition of CHK2 at 10 uM by HTRF assay relative to control. The method, boiled down: as §1
In assay [4] the target is Tyrosine-protein kinase Fes/Fps (Homo sapiens) (UniProt P07332). Put plainly: Inhibition of FES at 10 uM by HTRF assay relative to control. The essentials:
as §1

Assay [5] addresses Ribosomal protein S6 kinase beta-1 (Homo sapiens) (UniProt P23443). Put plainly: Inhibition of p70S6K at 10 uM by HTRF assay relative to control. The method, boiled down: as §1
Assay [6] is described as follows: Inhibition of AMPKalpha at 10 uM by HTRF assay relative to control. The essentials: as §1
Assay [7] concerns the target MAP kinase-activated protein kinase 2 (Homo sapiens) (UniProt P49137). Put plainly: Inhibition of MAPKAPK2 at 10 uM by HTRF assay relative to control. The method, boiled down:
as §1

Assay [8] deals with Ribosomal protein S6 kinase alpha-3 (Homo sapiens) (UniProt P51812). Put plainly: Inhibition of RSK2 at 10 uM by HTRF assay relative to control. The method, boiled down:
as §1

For assay [9], the target named is Rho-associated protein kinase 2 (Homo sapiens) (UniProt O75116). Put plainly: Inhibition of ROCK2 at 10 uM by HTRF assay relative to control. The method, boiled down: as §1
Rho-associated protein kinase 2 (Homo sapiens), sequence (O75116 whole entry, looked up): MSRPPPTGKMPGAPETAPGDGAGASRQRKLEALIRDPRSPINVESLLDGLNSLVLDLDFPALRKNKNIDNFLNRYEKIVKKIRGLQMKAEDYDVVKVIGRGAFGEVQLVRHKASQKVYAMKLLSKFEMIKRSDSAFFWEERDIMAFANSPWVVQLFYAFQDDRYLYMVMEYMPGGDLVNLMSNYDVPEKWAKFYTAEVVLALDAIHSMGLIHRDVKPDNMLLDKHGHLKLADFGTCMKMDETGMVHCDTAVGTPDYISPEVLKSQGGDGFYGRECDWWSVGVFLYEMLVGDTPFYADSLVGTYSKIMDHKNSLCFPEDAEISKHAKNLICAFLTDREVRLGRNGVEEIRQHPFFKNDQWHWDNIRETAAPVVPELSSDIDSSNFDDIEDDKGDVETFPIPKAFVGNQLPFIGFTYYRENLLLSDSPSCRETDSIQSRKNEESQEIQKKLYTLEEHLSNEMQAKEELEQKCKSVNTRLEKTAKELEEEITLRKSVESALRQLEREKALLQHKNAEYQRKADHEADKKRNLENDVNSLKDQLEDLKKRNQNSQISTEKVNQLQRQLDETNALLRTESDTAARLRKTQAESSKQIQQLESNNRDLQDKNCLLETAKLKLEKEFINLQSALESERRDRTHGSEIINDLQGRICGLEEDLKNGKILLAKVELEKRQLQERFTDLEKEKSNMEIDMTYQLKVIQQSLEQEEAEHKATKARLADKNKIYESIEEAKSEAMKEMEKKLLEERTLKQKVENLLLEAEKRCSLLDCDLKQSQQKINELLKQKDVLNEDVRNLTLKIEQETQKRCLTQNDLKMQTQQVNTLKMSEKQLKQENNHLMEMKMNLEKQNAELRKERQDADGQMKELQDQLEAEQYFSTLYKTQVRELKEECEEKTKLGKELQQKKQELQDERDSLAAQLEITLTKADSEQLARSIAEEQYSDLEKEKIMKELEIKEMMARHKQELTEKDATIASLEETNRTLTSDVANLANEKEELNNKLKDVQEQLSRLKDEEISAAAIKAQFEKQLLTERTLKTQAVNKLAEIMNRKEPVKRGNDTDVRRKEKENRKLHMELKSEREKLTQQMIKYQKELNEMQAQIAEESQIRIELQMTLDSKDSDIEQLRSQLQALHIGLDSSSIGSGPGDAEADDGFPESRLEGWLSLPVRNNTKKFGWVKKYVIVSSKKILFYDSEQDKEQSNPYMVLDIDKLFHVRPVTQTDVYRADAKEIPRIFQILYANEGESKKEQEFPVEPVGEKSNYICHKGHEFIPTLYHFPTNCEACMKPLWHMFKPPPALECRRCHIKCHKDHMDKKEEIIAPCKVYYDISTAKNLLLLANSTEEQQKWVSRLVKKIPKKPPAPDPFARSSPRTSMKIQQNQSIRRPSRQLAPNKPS
Assay [10] concerns the target Protein kinase C alpha type (Homo sapiens) (UniProt P17252). Put plainly: Inhibition of PKCalpha at 10 uM by HTRF assay relative to control. The essentials: as §1
In assay [11] the target is Calcium/calmodulin-dependent protein kinase type II subunit alpha (Homo sapiens) (UniProt Q9UQM7). Put plainly: Inhibition of CaMK2alpha at 10 uM by HTRF assay relative to control. The essentials: as §1
Calcium/calmodulin-dependent protein kinase type II subunit alpha (Homo sapiens), sequence (Q9UQM7 whole entry): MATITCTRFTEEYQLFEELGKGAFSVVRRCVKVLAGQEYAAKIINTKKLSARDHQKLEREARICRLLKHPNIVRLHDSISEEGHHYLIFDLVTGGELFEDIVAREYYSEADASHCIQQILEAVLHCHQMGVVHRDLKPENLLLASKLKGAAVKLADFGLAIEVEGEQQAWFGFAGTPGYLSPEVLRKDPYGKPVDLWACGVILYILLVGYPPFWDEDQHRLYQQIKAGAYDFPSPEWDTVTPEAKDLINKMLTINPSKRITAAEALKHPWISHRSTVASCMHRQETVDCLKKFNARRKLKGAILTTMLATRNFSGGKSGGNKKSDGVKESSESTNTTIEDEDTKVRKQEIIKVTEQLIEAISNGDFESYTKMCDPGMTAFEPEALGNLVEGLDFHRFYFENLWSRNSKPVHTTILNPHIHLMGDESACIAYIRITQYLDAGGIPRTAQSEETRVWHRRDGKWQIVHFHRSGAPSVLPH
Assay [12] addresses Mitogen-activated protein kinase 8 (Homo sapiens) (UniProt P45983). Put plainly: Inhibition of JNK1 at 10 uM by HTRF assay relative to control. The essentials:
as §1

For assay [13], the target named is 3-phosphoinositide-dependent protein kinase 1 (Homo sapiens) (UniProt O15530). Put plainly: Inhibition of PDK1 at 10 uM by HTRF assay relative to control.
3-phosphoinositide-dependent protein kinase 1 (Homo sapiens), sequence (O15530 whole entry, looked up): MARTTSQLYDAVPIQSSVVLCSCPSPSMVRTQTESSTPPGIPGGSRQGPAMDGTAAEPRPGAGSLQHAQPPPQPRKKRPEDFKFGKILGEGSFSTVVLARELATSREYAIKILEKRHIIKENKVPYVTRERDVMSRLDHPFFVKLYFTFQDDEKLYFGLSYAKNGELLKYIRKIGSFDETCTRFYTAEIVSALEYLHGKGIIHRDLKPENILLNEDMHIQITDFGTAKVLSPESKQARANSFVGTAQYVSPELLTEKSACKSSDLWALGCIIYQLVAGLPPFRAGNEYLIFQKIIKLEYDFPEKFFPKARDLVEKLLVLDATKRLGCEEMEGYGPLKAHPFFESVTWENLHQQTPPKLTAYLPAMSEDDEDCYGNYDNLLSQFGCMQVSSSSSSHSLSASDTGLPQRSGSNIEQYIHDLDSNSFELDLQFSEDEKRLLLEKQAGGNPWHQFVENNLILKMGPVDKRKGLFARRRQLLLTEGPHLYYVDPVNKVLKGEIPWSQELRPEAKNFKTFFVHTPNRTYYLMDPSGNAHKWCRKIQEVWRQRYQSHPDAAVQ
The target of assay [14] is T1, Serine/threonine-protein kinase Chk1 (Homo sapiens) (UniProt O14757).
T1 sequence (whole entry): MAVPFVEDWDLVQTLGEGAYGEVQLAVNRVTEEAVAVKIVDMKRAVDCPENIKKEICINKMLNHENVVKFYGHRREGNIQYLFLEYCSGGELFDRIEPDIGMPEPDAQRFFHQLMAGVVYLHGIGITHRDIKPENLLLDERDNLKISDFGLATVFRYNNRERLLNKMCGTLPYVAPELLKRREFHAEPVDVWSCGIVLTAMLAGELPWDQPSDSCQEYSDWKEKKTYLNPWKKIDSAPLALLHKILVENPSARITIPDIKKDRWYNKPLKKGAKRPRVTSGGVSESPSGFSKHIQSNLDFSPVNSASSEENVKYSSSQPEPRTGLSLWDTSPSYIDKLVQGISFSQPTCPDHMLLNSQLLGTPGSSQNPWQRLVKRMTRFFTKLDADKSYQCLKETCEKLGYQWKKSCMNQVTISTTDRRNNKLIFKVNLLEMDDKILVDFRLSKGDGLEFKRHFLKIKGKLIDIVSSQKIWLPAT
Put plainly: Inhibition of CHK1 at 10 uM by HTRF assay relative to control. The method, boiled down: as §1

Assay [15] addresses Protein kinase C gamma type (Homo sapiens) (UniProt P05129). Put plainly: Inhibition of PKCgamma at 10 uM by HTRF assay relative to control. The method, boiled down:
as §1

In assay [16] the target is T2, Inhibitor of nuclear factor kappa-B kinase subunit beta (Homo sapiens) (UniProt O14920).
T2 sequence (whole entry): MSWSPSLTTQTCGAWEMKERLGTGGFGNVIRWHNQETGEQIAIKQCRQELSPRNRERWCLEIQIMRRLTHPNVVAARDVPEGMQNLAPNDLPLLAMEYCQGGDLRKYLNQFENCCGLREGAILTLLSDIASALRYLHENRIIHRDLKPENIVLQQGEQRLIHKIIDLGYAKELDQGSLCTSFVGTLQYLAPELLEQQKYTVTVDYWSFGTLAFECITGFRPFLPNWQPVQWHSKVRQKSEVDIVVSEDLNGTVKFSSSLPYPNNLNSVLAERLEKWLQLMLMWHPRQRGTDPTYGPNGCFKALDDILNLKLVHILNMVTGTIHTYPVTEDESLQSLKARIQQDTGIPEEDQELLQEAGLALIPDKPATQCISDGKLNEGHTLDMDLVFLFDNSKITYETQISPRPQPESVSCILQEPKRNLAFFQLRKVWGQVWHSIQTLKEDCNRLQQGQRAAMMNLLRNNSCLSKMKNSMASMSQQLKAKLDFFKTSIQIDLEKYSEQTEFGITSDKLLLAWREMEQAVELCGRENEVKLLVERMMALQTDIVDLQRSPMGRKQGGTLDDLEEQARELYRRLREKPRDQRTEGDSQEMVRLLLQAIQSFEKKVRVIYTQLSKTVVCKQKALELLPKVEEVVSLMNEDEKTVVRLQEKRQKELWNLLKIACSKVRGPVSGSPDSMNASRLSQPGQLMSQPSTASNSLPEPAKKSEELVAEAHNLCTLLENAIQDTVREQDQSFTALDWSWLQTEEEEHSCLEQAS
Put plainly: Inhibition of IKK-beta at 10 uM by HTRF assay relative to control. The essentials: as §1

Assay [17] deals with Fibroblast growth factor receptor 1 (Homo sapiens) (UniProt P11362). Put plainly: Inhibition of FGFR1 at 10 uM by HTRF assay relative to control. The essentials:
as §1

Assay [18] has as its target Platelet-derived growth factor receptor beta (Homo sapiens) (UniProt P09619). Put plainly: Inhibition of PDGFRbeta at 10 uM by HTRF assay relative to control. The essentials: as §1
Assay [19] concerns the target Insulin-like growth factor 1 receptor (Homo sapiens) (UniProt P08069). Put plainly: Inhibition of IGF1R at 10 uM by HTRF assay relative to control. The method, boiled down: as §1
In assay [20] the target is High affinity nerve growth factor receptor (Homo sapiens) (UniProt P04629). Put plainly: Inhibition of TrkA at 10 uM by HTRF assay relative to control. The method, boiled down:
as §1

Each structure is given as a SMILES string.

Fibroblast growth factor receptor 1 (Homo sapiens), sequence (P11362 22-822 limits assumed): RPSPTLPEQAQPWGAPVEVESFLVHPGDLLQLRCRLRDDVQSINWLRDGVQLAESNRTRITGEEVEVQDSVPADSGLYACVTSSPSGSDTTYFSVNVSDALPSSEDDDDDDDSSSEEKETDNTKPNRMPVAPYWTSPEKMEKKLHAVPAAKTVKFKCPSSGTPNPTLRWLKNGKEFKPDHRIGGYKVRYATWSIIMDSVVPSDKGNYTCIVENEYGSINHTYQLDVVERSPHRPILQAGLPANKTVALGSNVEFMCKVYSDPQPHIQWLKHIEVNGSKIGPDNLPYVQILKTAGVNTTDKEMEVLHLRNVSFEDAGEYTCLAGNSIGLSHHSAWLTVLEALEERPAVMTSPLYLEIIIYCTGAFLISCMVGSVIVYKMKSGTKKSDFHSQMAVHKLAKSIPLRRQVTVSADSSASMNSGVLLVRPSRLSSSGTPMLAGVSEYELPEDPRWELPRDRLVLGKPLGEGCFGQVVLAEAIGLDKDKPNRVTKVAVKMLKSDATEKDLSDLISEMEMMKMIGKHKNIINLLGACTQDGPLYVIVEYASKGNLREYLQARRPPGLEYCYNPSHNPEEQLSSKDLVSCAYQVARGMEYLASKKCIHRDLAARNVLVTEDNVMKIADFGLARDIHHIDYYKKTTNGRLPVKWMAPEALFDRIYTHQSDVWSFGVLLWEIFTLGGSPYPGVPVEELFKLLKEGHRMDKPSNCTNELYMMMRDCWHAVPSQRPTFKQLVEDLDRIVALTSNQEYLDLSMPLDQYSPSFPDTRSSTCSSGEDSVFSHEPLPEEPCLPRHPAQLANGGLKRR
Tyrosine-protein kinase Fes/Fps (Homo sapiens), sequence (P07332 whole entry): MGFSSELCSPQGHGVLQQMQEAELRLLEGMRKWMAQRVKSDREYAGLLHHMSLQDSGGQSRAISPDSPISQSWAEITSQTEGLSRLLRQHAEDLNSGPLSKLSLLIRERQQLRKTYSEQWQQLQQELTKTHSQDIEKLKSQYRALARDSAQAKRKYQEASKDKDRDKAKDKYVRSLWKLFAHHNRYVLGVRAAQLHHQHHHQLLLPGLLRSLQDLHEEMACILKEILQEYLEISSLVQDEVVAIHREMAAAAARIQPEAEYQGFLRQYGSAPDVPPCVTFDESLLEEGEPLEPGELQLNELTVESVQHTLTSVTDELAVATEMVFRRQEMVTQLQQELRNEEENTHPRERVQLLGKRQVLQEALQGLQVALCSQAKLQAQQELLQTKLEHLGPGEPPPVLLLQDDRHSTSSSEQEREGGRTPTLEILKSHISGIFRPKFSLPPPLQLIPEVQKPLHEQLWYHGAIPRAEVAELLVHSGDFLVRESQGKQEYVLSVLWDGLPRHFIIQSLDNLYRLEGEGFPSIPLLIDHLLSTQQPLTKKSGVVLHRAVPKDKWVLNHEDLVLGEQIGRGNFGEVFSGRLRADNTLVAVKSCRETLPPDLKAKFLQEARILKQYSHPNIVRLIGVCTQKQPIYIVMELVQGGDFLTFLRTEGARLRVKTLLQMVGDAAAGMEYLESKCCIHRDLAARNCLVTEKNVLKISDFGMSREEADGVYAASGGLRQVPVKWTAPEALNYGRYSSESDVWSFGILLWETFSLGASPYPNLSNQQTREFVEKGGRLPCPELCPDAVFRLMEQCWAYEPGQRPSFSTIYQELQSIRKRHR
Cyclin-dependent kinase 1 (Homo sapiens), sequence (P06493 whole entry, looked up): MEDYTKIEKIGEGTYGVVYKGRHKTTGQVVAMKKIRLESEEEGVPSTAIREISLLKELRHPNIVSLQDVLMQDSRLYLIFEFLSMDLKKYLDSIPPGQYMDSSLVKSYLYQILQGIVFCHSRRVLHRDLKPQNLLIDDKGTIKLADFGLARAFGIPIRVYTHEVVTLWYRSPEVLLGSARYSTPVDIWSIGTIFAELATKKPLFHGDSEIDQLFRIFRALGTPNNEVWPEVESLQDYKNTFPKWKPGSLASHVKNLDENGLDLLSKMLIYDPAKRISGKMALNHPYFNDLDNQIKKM

In the case of `Cc1cccc(N(C)c2cc(Nc3cccc(C(=O)N(C)CCc4ccccn4)c3)ncn2)c1`, the inhibition in assay [1] is 0%; in [2], 10%; in assay [3] it was 0%; in [4], 15%; in assay [5], 9%; in [6] it was 0%. The inhibition is 0% in assay [7]; 0% in [8]; 0% in assay [9]; 5% in [10]; 0% in assay [11]; 0% in assay [12]. For the same compound, the inhibition in [13] was determined as 0%; in assay [14], 6%; in assay [15], 6%; in assay [16] it was 8%; in [17], 30%; in [18], 23%. Further, the inhibition in [19] was 0%; in [20], 10%.
`Cc1cccc(N(C)c2cc(N3CCN(CC(=O)Nc4nc(-c5ccccc5)cs4)CC3)ncn2)c1`: the inhibition came out at 0% in assay [1]; 0% in assay [2]; 0% in assay [3]; 0% in [4]; 3% in [5]; 14% in assay [6]. Further, the inhibition turned out to be 3% in assay [7]; 0% in assay [8]; 0% in assay [9]; 3% in assay [10]; 0% in assay [11]; 0% in assay [12]. The inhibition in [13] amounted to 5%; in assay [14] it was 1%; in [15], 0%; in assay [16] it was 9%; in assay [17], 0%; in assay [18], 7%. The figures for the inhibition in assay [19] and in assay [20] were 6% and 8%, respectively.
Take `CC(=O)N1CCN(C(=O)c2cccc(Nc3cc(N(C)c4cccc(C)c4)ncn3)c2)CC1`: the inhibition in [1] is 0%; in assay [2], 27%; in assay [3], 0%; in assay [4], 18%; in [5], 4%; in assay [6], 0%. The inhibition in [7] was 0%; in assay [8], 14%; in assay [9], 0%; in assay [10], 6%; in assay [11], 0%; in assay [12], 0%. Also, the inhibition came to 0% in [13]; 2% in [14]; 5% in [15]; 1% in assay [16]; 21% in assay [17]; 42% in [18]. Besides, the results for the inhibition in assay [19] and in assay [20] were 0% and 12%, respectively.
As to `Cc1cccc(Oc2ccnc(N3CCN(CC(=O)Nc4cccc5c4CCCC5)CC3)n2)c1`, the inhibition in assay [1] worked out at 0%; in assay [2], 0%; in assay [3], 3%; in assay [4], 23%; in [5] it was 14%; in assay [6], 0%. For the same compound, the inhibition is 0% in assay [7]; 0% in [8]; 0% in assay [9]; 3% in assay [10]; 0% in assay [11]; 0% in [12]. The inhibition is 0% in assay [13]; 5% in assay [14]; 5% in [15]; 0% in [16]; 0% in [17]; 6% in assay [18]. For the same compound, the inhibition in assay [19] is 0%; in [20], 10%.

What is called inhibition is how much of the control response was suppressed.
